From PMC6016630 (British Journal of Pharmacology, 2018) come the findings set out here.

The test system of assay [1] is cGMP in the PFC of mice. As to the kind of experiment: Determination of cGMP in mouse prefrontal cortex. Type of assay: in vivo. The settings on record: 30 min after p.o. administration, highest dose tested, P < 0.05. In outline: (§1)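 Adult male CD-1 mice, n = 8/group, dosed p.o. with vehicle (0.5% Natrosol, 0.01% Tween-80) or test compound. Killed by focused microwave brain irradiation 30 min later. PFC homogenized and centrifuged in 0.5 N HCl; supernatant assayed by ELISA. Detection limits: cGMP 0.02, cAMP 0.03 pmol·mg−1 tissue. One-way ANOVA, Dunnett's.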

Assay [2] concerns cAMP in the PFC of mice. The experiment in a line: Determination of cAMP in mouse prefrontal cortex. Type of assay: in vivo. Conditions: 30 min after p.o. administration, highest dose tested, P < 0.05. The essentials:
as §1

For assay [3], the system named is male CD‐1 mice. The experiment in a line: T‐maze continuous alternation task, MK‐801‐induced memory impairment. Type of assay: in vivo, mouse. The settings on record: for time spent in the T‐maze vs. MK‐801/vehicle‐treated group: P > 0.05. The essentials: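 Male CD-1 mice (about 28 g) on a reversed light cycle, tested in the dark phase in an enclosed, elevated T-maze under dim light (10 lux). MK-801 s.c. 30 min pre-test; test compound (0.1–75 mg·kg−1 p.o., Natrosol/Tween vehicle) given just after it. 14 trials in 14 min; mice completing <50% excluded. Reversal scaled: saline/vehicle 100%, MK-801/vehicle 0%. Kruskal–Wallis, Dunn's.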

Assay [4] concerns synaptic transmission in acute slices of the rat PFC. As to the kind of experiment: Extracellular field potential. It is filed as cell-based. In outline: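 PFC slices from male Sprague Dawley rats aged 5–6 weeks, cut in ice-cold ACSF (pH 7.4, 95% O2/5% CO2). Layer V fEPSPs (prelimbic/infralimbic) evoked by 100 μs pulses every 30 s to layers II–III. Drugs from DMSO, 0.05% final, applied 30–60 min after 30 min baseline. Amplitude as % of last 10 min baseline; 3–14 slices/group; paired t-test.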

In assay [5] the test system is male Lister‐hooded rats. As to the kind of experiment: 5‐choice serial reaction time task. Type of assay: in vivo, rat. The essentials: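 Food-restricted rats held at about 85% of free-feeding weight. Trained to criterion: ≥50 correct trials, ≥70% accuracy, ≤20% omissions (SD 0.7 s, ITI 5 s, LH 5 s). Ten challenge sessions with SD cut from 700 to 500 ms. Upper and lower 15% by mean accuracy taken as high/low performers, n = 9. Test compound in saline given i.p. 10 min pre-test. Repeated-measures ANOVA, Dunnett's.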

The mark [6] stands for this setting: high‐performing rats, 3 mg·kg^−1, mean ± SEM.
Setting [7] is: high‐performing rats, 6 mg·kg^−1, mean ± SEM.
Setting [8] is: low‐performing rats, 3 mg·kg^−1, mean ± SEM.
[9] abbreviates: low‐performing rats, 6 mg·kg^−1, mean ± SEM.

As for `CN1C(=O)c2c(nn(Cc3ccc(-c4cccc(F)n4)cc3)c2Nc2ccccc2)N2C1=N[C@@H]1CCC[C@@H]12` [ITI‐214], the “PFC cGMP vs. vehicle” value in assay [1] is on record as “significant increase”. Also, the “PFC cAMP vs. vehicle” value in assay [2] is “significant increase”. For the same compound, the “change in alternation of MK‐801‐treated mice” value in assay [3] (ITI‐214 0.1 mg·kg^−1 p.o., MK‐801 0.1 mg·kg^−1 s.c.) turned out to be 0%; in assay [3] (ITI‐214 1 mg·kg^−1 p.o., MK‐801 0.1 mg·kg^−1 s.c.) it was 13%; in assay [3] (ITI‐214 3 mg·kg^−1 p.o., MK‐801 0.1 mg·kg^−1 s.c.), 12%; in assay [3] (ITI‐214 10 mg·kg^−1 p.o., MK‐801 0.1 mg·kg^−1 s.c.) it was 10%; in assay [3] (ITI‐214 30 mg·kg^−1 p.o., MK‐801 0.1 mg·kg^−1 s.c.), 7%; in assay [3] (ITI‐214 75 mg·kg^−1 p.o., MK‐801 0.1 mg·kg^−1 s.c.), 2%. For the same compound, the “effect on alternation performance of MK‐801‐treated mice” value in assay [3] (ITI‐214 1 mg·kg^−1 p.o., P < 0.05 vs. MK‐801) was “statistically significant”; in assay [3] (ITI‐214 3 mg·kg^−1 p.o., P = 0.059 vs. MK‐801), “trend towards a significant effect”. The “recovery in cognitive performance” value in assay [3] (mice, ITI‐214 0.1 mg·kg^−1 p.o., MK‐801 0.1 mg·kg^−1 s.c.) is 1%; in assay [3] (mice, ITI‐214 1 mg·kg^−1 p.o., MK‐801 0.1 mg·kg^−1 s.c.), 57%; in assay [3] (mice, ITI‐214 3 mg·kg^−1 p.o., MK‐801 0.1 mg·kg^−1 s.c.) it was 51%; in assay [3] (mice, ITI‐214 10 mg·kg^−1 p.o., MK‐801 0.1 mg·kg^−1 s.c.), 45%; in assay [3] (mice, ITI‐214 30 mg·kg^−1 p.o., MK‐801 0.1 mg·kg^−1 s.c.), 32%; in assay [3] (mice, ITI‐214 75 mg·kg^−1 p.o., MK‐801 0.1 mg·kg^−1 s.c.), 11%. In addition, the “time spent in the T‐maze vs. MK‐801/vehicle‐treated group” value in assay [3] (mice, ITI‐214 0.1–75 mg·kg^−1 p.o.) is “did not change”. Also, the “maximal effect, recovery in the cognitive function” value in assay [3] (mice, ITI‐214 p.o., MK‐801 0.1 mg·kg^−1) is on record as “approximately 57%”. Besides, the “effect on fEPSP amplitude, compound alone” value in assay [4] (ITI‐214 per se) was “did not show any effects per se”. Besides, the “effect on forskolin‐induced fEPSP amplitude with activated PDE1” value in assay [4] (forskolin + thapsigargin + ITI‐214) is listed as “rescued the reduced fEPSPs amplitudes”.

With `C[C@]12N[C@H](Cc3ccccc31)c1ccccc12` [MK‐801], the “overall time spent to complete the T‐maze task vs. control group” value in assay [3] (mice, MK‐801 0.075 mg·kg^−1 s.c., Figure S1a (SKF38393 study)) is “reduced”; in assay [3] (mice, MK‐801 0.1 mg·kg^−1 s.c., Figure S1b (ITI‐214 study)), “reduced”. The “spontaneous alternation vs. vehicle‐injected mice” value in assay [3] (mice, MK‐801 0.075 mg·kg^−1 s.c., P < 0.05) was “significant reduction”. Moreover, the “reduction of spontaneous alternation vs. vehicle‐injected mice” value in assay [3] (mice, MK‐801 0.1 mg·kg^−1 s.c., P < 0.05) was about 23%.

Consider `Oc1cc2c(cc1O)C(c1ccccc1)CNCC2` (stereo not drawn) [SKF38393], for which the Correct latency was 0.79 ± 0.02 s in assay [5] (setting [6]), 0.83 ± 0.03 s in assay [5] (setting [7]), 0.77 ± 0.02 s in assay [5] (setting [8]) and 0.85 ± 0.03 s in assay [5] (setting [9]). For the same compound, the Omissions is 11.24 ± 2.64 n in assay [5] (setting [6]), 21.65 ± 2.98 n in assay [5] (setting [7]), 10.61 ± 1.70 n in assay [5] (setting [8]) and 17.74 ± 2.58 n in assay [5] (setting [9]). The Perseverative responses was 0.94 ± 0.26 n in assay [5] (setting [6]), 1.06 ± 0.27 n in assay [5] (setting [7]), 0.83 ± 0.26 n in assay [5] (setting [8]) and 0.67 ± 0.20 n in assay [5] (setting [9]). The Premature responses in assay [5] (setting [6]) stood at 3.17 ± 0.72%; in assay [5] (setting [7]), 1.97 ± 0.69 %; in assay [5] (setting [8]), 3.06 ± 0.27 %; in assay [5] (setting [9]), 2.15 ± 0.49 %. The Reward latency in assay [5] (setting [6]) was 1.24 ± 0.06 s; in assay [5] (setting [7]), 1.27 ± 0.06 s; in assay [5] (setting [8]), 1.21 ± 0.04 s; in assay [5] (setting [9]), 1.31 ± 0.06 s. Further, the enhancement of accuracy result in assay [5] (high‐performing rats, SKF38393 3 or 6 mg·kg^−1 i.p., P > 0.05) was “but not high‐performing rats”. Further, the “recovery in the cognitive performance” value in assay [3] (mice, SKF38393 4 mg·kg^−1 s.c., MK‐801 0.075 mg·kg^−1 s.c.) was 67%; in assay [3] (mice, SKF38393 8 mg·kg^−1 s.c., MK‐801 0.075 mg·kg^−1 s.c.), 43%. For the same compound, the “effect on MK‐801‐induced deficits in spontaneous alternation” value in assay [3] (mice, SKF38393 8 mg·kg^−1 s.c., P > 0.05 vs. MK‐801 and vehicle) was “ineffective”; in assay [3] (mice, SKF38393 2 and 4 mg·kg^−1 s.c., P < 0.05 vs. MK‐801), “improved”. Besides, in assay [3] (mice, SKF38393 2, 4, 8 mg·kg^−1 s.c.), the “time spent in the T‐maze vs. MK‐801/vehicle‐treated group” value is given as “did not change”. Further, in assay [3] (mice, SKF38393 s.c., MK‐801 0.075 mg·kg^−1), the “maximal effect, recovery in the cognitive function” value is listed as “approximately 67%”. The “effect on synaptic transmission (fEPSP amplitude)” value in assay [4] (SKF38393) is listed as “increased synaptic transmission”.

Turning to `C=C[C@@]1(C)CC(=O)[C@]2(O)[C@@]3(C)[C@@H](O)CCC(C)(C)[C@@H]3[C@H](O)[C@H](OC(C)=O)[C@@]2(C)O1` [forskolin], the “effect on fEPSPs” value in assay [4] (forskolin 0.1, 1, 10 μM) is “increased fEPSPs concentration‐dependently”.

Consider `C/C=C(/C)C(=O)O[C@H]1C(C)=C2[C@H]([C@@H]1OC(=O)CCCCCCC)[C@@](C)(OC(C)=O)C[C@H](OC(=O)CCC)[C@@]1(O)[C@H]2OC(=O)[C@@]1(C)O` [thapsigargin], for which, in assay [4] (forskolin + thapsigargin (PDE1 activated via Ca^2+/calmodulin)), the “effect on forskolin‐induced fEPSP amplitude” value is on record as “reduced fEPSPs amplitudes”.
